Results reported in ChEMBL document CHEMBL1130427, “Phenylimidazolidin-2-one derivatives as selective 5-HT3 receptor antagonists and refinement of the pharmacophore model for 5-HT3 receptor binding” (J Med Chem, 1997).
Calls of active or inactive are those of the source.

Key:
[1] = molecular target: T1, Serotonin 3 (5-HT3) receptor (Rattus norvegicus) (UniProt P35563+Q9JJ16); test: (§1) Inhibition of the Bezold Jarisch reflex evoked by 30 ug/Kg of 5-HT.; format: functional
In short: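 Rats anesthetized with ethylurethane, 1.25 g/kg ip. Bezold–Jarisch reflex evoked by 5-HT 30 μg/kg iv. The rapid, transient fall in heart rate was quantified without and with antagonist.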

[2] = molecular target: T1, Serotonin 3 (5-HT3) receptor (Rattus norvegicus); test: Antagonist activity ([…]) for the Bezold Jarisch reflex evoked by 30 ug/Kg of 5-HT in ethylurethane anesthetized rats (i.v.); format: functional
[3] = molecular target: T2, Serotonin 3 (5-HT3) receptor (Rattus norvegicus, UniProt P35563+Q9JJ16); test: In vitro affinity for 5-hydroxytryptamine 3 (5-HT3) receptor by displacement of [3H]BRL-43694 from rat entorhinal cortex
T2 sequence (P35563 whole entry): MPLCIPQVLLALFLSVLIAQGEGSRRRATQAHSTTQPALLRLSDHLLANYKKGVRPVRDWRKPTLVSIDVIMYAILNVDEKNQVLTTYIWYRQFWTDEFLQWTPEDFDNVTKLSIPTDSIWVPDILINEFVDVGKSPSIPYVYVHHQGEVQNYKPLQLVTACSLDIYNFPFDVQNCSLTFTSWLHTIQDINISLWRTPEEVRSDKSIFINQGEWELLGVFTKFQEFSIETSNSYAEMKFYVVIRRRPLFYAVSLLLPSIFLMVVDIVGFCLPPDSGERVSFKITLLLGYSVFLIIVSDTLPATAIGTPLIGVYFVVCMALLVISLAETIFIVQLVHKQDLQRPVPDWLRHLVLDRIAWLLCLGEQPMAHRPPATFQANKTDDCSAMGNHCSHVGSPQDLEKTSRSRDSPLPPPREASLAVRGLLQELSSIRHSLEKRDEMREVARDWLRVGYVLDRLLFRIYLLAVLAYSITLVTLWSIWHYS
T2 sequence (Q9JJ16 whole entry): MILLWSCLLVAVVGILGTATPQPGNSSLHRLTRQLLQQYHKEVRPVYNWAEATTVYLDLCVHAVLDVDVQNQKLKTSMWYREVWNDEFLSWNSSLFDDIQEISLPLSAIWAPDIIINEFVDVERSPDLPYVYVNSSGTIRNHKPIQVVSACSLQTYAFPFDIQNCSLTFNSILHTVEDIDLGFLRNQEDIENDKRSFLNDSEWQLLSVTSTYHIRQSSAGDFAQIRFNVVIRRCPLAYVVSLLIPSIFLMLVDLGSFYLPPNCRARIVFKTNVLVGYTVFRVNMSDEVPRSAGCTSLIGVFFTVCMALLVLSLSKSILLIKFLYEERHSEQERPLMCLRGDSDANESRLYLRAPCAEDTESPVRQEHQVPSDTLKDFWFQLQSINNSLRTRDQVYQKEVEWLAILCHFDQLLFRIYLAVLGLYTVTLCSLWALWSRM
In short: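 Each displacement curve has 10 concentrations in triplicate; Ki averaged from at least three curves (±SEM) using the Ligand program.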

[4] = molecular target: T1, Serotonin 3 (5-HT3) receptor (Rattus norvegicus); test: Inhibition of the Bezold Jarisch reflex evoked by 30 ug/Kg of 5-HT; Weak activity.; format: functional
Rattus norvegicus = test: Antagonist activity (100 ug/kg) for the Bezold Jarisch reflex evoked by 30(ug/Kg) of 5-HT receptor in ethylurethane anesthetized rats i.v.; format: functional
[5] = molecular target: T1, Serotonin 3 (5-HT3) receptor (Rattus norvegicus); test: as §1; format: functional; remark: listed apart in the source
[6] = molecular target: T3, 5-hydroxytryptamine receptor 3A (Rattus norvegicus) (UniProt P35563); test: Antagonist activity (100 ug/kg) for the Bezold Jarisch reflex evoked by 30 (ug/Kg) of 5-hydroxytryptamine 3 receptor in ethylurethane anesthetized rats i.v.; format: functional
T3 sequence (whole entry): T2 sequence (P35563 whole entry)

Row | SMILES | ID50 [1] | inhibition [2] | Ki [3] | ID50 [4] | Inhibition (Rattus norvegicus) | ID50 [5] | inhibition [6]
1 | Cc1cc(C)cc(N2CCN(Cc3nc[nH]c3C)C2=O)c1 | 0.0034 mg/kg | 86% | 0.42 nM | – | – | – | –
2 | Cc1nc[nH]c1CN1CCN(c2cccc([N+](=O)[O-])c2)C1=O | – | – | 6.6 nM | – | – | – | –
3 | Cc1[nH]cnc1CN1CCN(c2cc(Cl)cc(Cl)c2)C1=O | 0.0022 mg/kg | 93% | 0.038 nM | – | – | – | –
4 | CN1C2CCC1CC(N1CCN(c3cccc(Cl)c3)C1=O)C2 (stereo in doubt; 34) [listing 1 of 2 here] | – | 0% | – | Partially active | – | – | –
5 | Cc1cccc(N2CCN(Cc3nc[nH]c3C)C2=O)c1 | 0.0031 mg/kg | 86% | 0.93 nM | – | – | – | –
6 | CN1C2CCCC1CC(NC(=O)c1nn(C)c3ccccc13)C2 (centres undefined) | 0.00088 mg/kg | 95% | – | – | – | – | –
7 | CN1C2CCCC1CC(N1CCN(c3cccc(Cl)c3)C1=O)C2 (stereo in doubt; 38) [listing 1 of 2 here] | – | – | 360 nM | – | – | – | –
8 | O=C1N(c2cccc(Cl)c2)CCN1C1CN2CCC1CC2 (centres undefined) | – | – | 2 nM | – | 60% | 0.0799 mg/kg | –
9 | Cc1[nH]cnc1CN1CCN(c2ccccc2)C1=O | 0.0039 mg/kg | 95% | 3.4 nM | – | – | – | –
10 | O=C1N(Cc2c[nH]cn2)CCN1c1ccccc1 | – | 56% | 4 nM | Partially active | – | – | –
11 | O=C1N(c2cc(Cl)cc(Cl)c2)CCN1C1CN2CCC1CC2 (centres undefined) | 0.0206 mg/kg | 76% | 1 nM | – | – | – | –
12 | COc1ccc(Cl)cc1N1CCN(C2CN3CCC2CC3)C1=O (centres undefined) | – | 11% | 40 nM | Partially active | – | – | –
13 | COc1ccc(Cl)cc1N1CCN(C2CC3CCC(C2)N3C)C1=O (centres undefined) | – | 22% | 400 nM | Partially active | – | – | –
14 | Cc1[nH]cnc1CN1CCN(c2ccccc2Cl)C1=O | – | 5% | 290 nM | Partially active | – | – | –
15 | Cc1[nH]cnc1CN1CCN(c2cccc(Cl)c2)C1=O | 0.00526 mg/kg | 87% | 0.5 nM | – | – | – | –
16 | Cc1[nH]cnc1CN1CCN(c2cccc(C#N)c2)C1=O | 0.0322 mg/kg | 88% | 2.7 nM | – | – | – | –
17 | CN1C2CCCC1CC(N1CCN(c3cccc(Cl)c3)C1=O)C2 (stereo in doubt; 37) [listing 1 of 2 here] | – | – | 250 nM | – | – | – | –
18 | O=C1N(c2cccc(C(F)(F)F)c2)CCN1C1CN2CCC1CC2 (centres undefined) | – | 14% | 98 nM | Partially active | – | – | –
19 | Cc1[nH]cnc1CN1CCN(c2ccc(Cl)cc2)C1=O | – | 29% | 19 nM | Partially active | – | – | –
20 | CN1C2CCC1CC(NC(=O)N1CC(C)(C)c3ccccc31)C2 (centres undefined) | 0.00089 mg/kg | 90.5% | 0.26 nM | – | – | – | –
21 | CSc1cccc(N2CCN(C3CN4CCC3CC4)C2=O)c1 (centres undefined) | – | 28% | 6 nM | Partially active | – | – | –
22 | N#Cc1cccc(N2CCN(C3CN4CCC3CC4)C2=O)c1 (centres undefined) | – | 43% | 30 nM | Partially active | – | – | –
23 | O=C1N(c2cccc(Br)c2)CCN1C1CN2CCC1CC2 (centres undefined) | – | 77.7% | 3 nM | Partially active | – | – | –
24 | CN1[C@@H]2CC[C@H]1C[C@@H](OC(=O)c1c[nH]c3ccccc13)C2 | 0.001 mg/kg | – | – | – | – | – | –

Row | SMILES | ID50 [1] | inhibition [2] | Ki [3] | ID50 [4] | Inhibition (Rattus norvegicus) | ID50 [5] | inhibition [6]
25 | Cc1[nH]cnc1CN1CCN(c2cccc(C(F)(F)F)c2)C1=O | – | 39% | 9.7 nM | Partially active | – | – | –
26 | CSc1cccc(N2CCN(Cc3nc[nH]c3C)C2=O)c1 | 0.0286 mg/kg | 88% | 1.6 nM | – | – | – | –
27 | O=C1N(c2ccc(Cl)cc2)CCN1C1CN2CCC1CC2 (centres undefined) | – | – | 210 nM | Partially active | – | – | 8%
28 | CCn1cnc(CN2CCN(c3ccccc3)C2=O)c1C | – | 21% | 85 nM | Partially active | – | – | –
29 | CN1C2CCC1CC(N1CCN(c3cccc(Cl)c3)C1=O)C2 (stereo in doubt; 34) [listing 2 of 2 here] | – | – | > 10000 nM | – | – | – | –
30 | CC[n+]1c[nH]c(C)c1CN1CCN(c2ccccc2)C1=O | – | 38% | 67 nM | Partially active | – | – | –
31 | CN1C2CCC1CC(N1CCN(c3ccccc3)C1=O)C2 (centres undefined) | – | 56% | 12 nM | Partially active | – | – | –
32 | Cc1[nH]c[n+](C)c1CN1CCN(c2ccccc2)C1=O | – | 45% | 55 nM | Partially active | – | – | –
33 | CN1C2CCCC1CC(N1CCN(c3cccc(Cl)c3)C1=O)C2 (stereo in doubt; 38) [listing 2 of 2 here] | – | 21% | – | Partially active | – | – | –
34 | CN1C2CCCC1CC(N1CCN(c3cccc(Cl)c3)C1=O)C2 (stereo in doubt; 37) [listing 2 of 2 here] | – | 15% | – | Partially active | – | – | –
35 | O=C1N(c2cccc([N+](=O)[O-])c2)CCN1C1CN2CCC1CC2 (centres undefined) | – | 5% | 10 nM | Partially active | – | – | –
36 | Cc1nccn1CC1CCc2c(c3ccccc3n2C)C1=O (centres undefined) | 0.00225 mg/kg | – | – | – | – | – | –
37 | Cc1cccc(N2CCN(C3CN4CCC3CC4)C2=O)c1 (centres undefined) | – | 75% | 4 nM | – | – | 0.0376 mg/kg | –
38 | CN1C2CCC1CC(N1CCN(c3cccc(Cl)c3)C1=O)C2 (stereo in doubt; 33) [listing 1 of 2 here] | – | 27% | – | Partially active | – | – | –
39 | CN1C2CCCC1CC(N1CCN(c3ccccc3)C1=O)C2 (centres undefined) | – | 22% | 190 nM | Partially active | – | – | –
40 | Cc1[nH]cnc1CN1CCN(c2cccc(Br)c2)C1=O | 0.0065 mg/kg | 89% | 0.62 nM | – | – | – | –
41 | O=C1N(c2ccccc2)CCN1C1CN2CCC1CC2 (centres undefined) | 0.0671 mg/kg | 71% | 8 nM | – | – | – | –
42 | Cc1c(CN2CCN(c3ccccc3)C2=O)ncn1C | 0.0285 mg/kg | 77% | 8.5 nM | – | – | – | –
43 | COc1cccc(N2CCN(Cc3nc[nH]c3C)C2=O)c1 | 0.0154 mg/kg | 92% | 3.6 nM | – | – | – | –
44 | COc1ccc(Cl)cc1N1CCN(C2CC3CCCC(C2)N3C)C1=O (centres undefined) | – | 5% | > 10000 nM | Partially active | – | – | –
45 | Cc1[nH]cnc1CN1CCN(c2cccc([N+](=O)[O-])c2)C1=O | 0.054 mg/kg | 95% | – | – | – | – | –
46 | COc1cccc(N2CCN(C3CN4CCC3CC4)C2=O)c1 (centres undefined) | – | – | 6 nM | Partially active | 37% | – | –
47 | CN1C2CCC1CC(N1CCN(c3cccc(Cl)c3)C1=O)C2 (stereo in doubt; 33) [listing 2 of 2 here] | – | – | 25 nM | – | – | – | –
48 | Cc1[nH]cnc1CN1CCN(c2cccc(F)c2)C1=O | 0.0176 mg/kg | 84% | 3.7 nM | – | – | – | –
